Reference: article PMC6683736 (The Journal of Cell Biology, 2019)

Experiments:
[1] = system: MDCK cells; assay: Actomyosin organization by IF; format: cell-based, canine
[2] = system: Scribble PDZ1 domain; assay: X-ray crystal structure of Scribble PDZ1/SGEF-PDZpeptide complex; format: binding, human; details: 1.1 Å, PDB ID 6MYE
[3] = system: SGEF; assay: Coimmunoprecipitation of Dlg1 constructs with SGEF, HEK293FT lysates; format: binding, Human; details: WB
Procedure, shortened: (§1)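 HEK293FT cells were co-transfected by calcium phosphate; medium was changed at 24 h and cells harvested at 48 h. Lysis was in Tris-HCl pH 7.4, MgCl2, 150 mM NaCl, 1% Triton X-100 and protease inhibitors. Equal protein was incubated with GFP-Trap beads for 1 h at 4°C, washed four times, then immunoblotted with anti-GFP and anti-myc (or anti-His).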

[4] = system: MDCK cells; assay: Height of MDCK monolayer, confocal XZ; format: cell-based, canine; details: average, n = 50 cells; Fig. 9 I
Procedure, shortened: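 Confocal XZ sections of confluent control, SGEF-knockdown and rescue MDCK monolayers were acquired on a Leica SP8. Cells were stained for E-cadherin, β-catenin and nuclei, or for F-actin and Hoechst, and monolayer height was measured.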

[5] = system: MDCK cells; assay: Zigzag index of tight junctions; format: cell-based, canine; details: compared with SGEF KD; Fig. 9 J
[6] = system: Dlg1; assay: Coimmunoprecipitation of SGEF constructs with GFP-Dlg1, HEK293FT lysates; format: binding, Mouse; details: GFP-trap nanobodies, WB
Procedure, shortened: as §1

[7] = system: Scribble/SGEF/Dlg1 ternary complex; assay: Coprecipitation of Scribble with GFP-Dlg1; format: binding; details: HA-Scribble and GFP-Dlg1 coexpressed, IP anti-GFP, HEK293
[8] = system: Xenopus embryos; assay: Junctional localization in gastrula-stage embryos; format: in vivo, Xenopus laevis; details: live confocal, mNeon-tagged
Procedure, shortened: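 Embryos were microinjected in the animal hemisphere with mRNAs, either at the two-cell stage (each cell twice) or at the four-cell stage (once). They were raised to gastrula stage (10.5–12) and live-imaged by confocal. mNeon-tagged protein was coexpressed with BFP-ZO-1 (tight junction marker) and PLEKHA7-mCherry (adherens junction marker), and the junctional-to-cytosolic intensity ratio was quantified.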

[9] = system: Scribble; assay: Coimmunoprecipitation of SGEF constructs with GFP-Scribble, HEK293FT lysates; format: binding, Human; details: GFP-trap nanobodies, WB

Molecule: Cc1ccc2c(c1)C(=O)C1(O)CCN(c3ccccc3)C1=N2 (centres unmarked) [blebbistatin, reference compound]
- relative strength of effect on actomyosin array and stress fibers ([1]; 16 h, blebbistatin vs Y-27632): stronger effect than Y-27632

Molecule: ac-KPNGLLITDFPVEDCONH2 [SGEF-PDZpeptide]
- accessible surface area covered by peptide [2]: ~500 Å^2
- binding register in the PDZ pockets [2]: novel interactions through pockets near the α1 helix in Scribble PDZ1 (S+1 pocket), which accommodate the P+1 Pro in SGEF
- residues of peptide interacting with Scribble PDZ domain [2]: 11 residues

B1: GUK domain alone: Dlg1 GUK domain, 699–893 (protein, UniProt Q12959 699-893, looked up, fragment)
chain: YVLSYEPVNQQEVNYTRPVIILGPMKDRINDDLISEFPDKFGSCVPHTTRPKRDYEVDGRDYHFVTSREQMEKDIQEHKFIEAGQYNNHLYGTSVQSVREVAEKGKHCILDVSGNAIKRLQIAQLYPISIFIKPKSMENIMEMNKRLTEEQARKTFERAMKLEQEFTEHFTAIVQGDTLEDIYNQVKQIIEEQSG
modifications: GUK domain
- interaction with SGEF [3]: able to interact with SGEF

B2: Dlg1 C-terminal construct: C-terminal half of Dlg1 comprising the SH3 and GUK domains (protein)
chain: KRSLYVRALFDYDKTKDSGLPSQGLNFKFGDILHVINASDDEWWQARQVTPDGESDEVGVIPSKRRVEKKERARLKTVKFNSKTRDKGEIPDDMGSKGLKHVTSNASDSESSYRGQEEYVLSYEPVNQQEVNYTRPVIILGPMKDRINDDLISEFPDKFGSCVPHTTRPKRDYEVDGRDYHFVTSREQMEKDIQEHKFIEAGQYNNHLYGTSVQSVREVAEKGKHCILDVSGNAIKRLQIAQLYPISIFIKPKSMENIMEMNKRLTEEQARKTFERAMKLEQEFTEHFTAIVQGDTLEDIYNQVKQIIEEQSGSYIWVPAKEKL
modifications: left off: GFP (inferred from the legend of Figure 2), end not stated, kept
- interaction with SGEF [3]: able to bind efficiently to SGEF

B3: SGEF 1–400: minimum region required to bind Scribble and Dlg1, no catalytic activity (protein)
chain: MDGESEVDFSSNSITPLWRRRSIPQPHQVLGRSKPRPQSYQSPNGLLITDFPVEDGGTLLAAQIPAQVPTASDSRTVHRSPLLLGAQRRAVANGGTASPEYRAASPRLRRPKSPKLPKAVPGGSPKSPANGAVTLPAPPPPPVLRPPRTPNAPAPCTPEEDLTGLTASPVPSPTANGLAANNDSPGSGSQSGRKAKDPERGLFPGPQKSSSEQKLPLQRLPSQENELLENPSVVLSTNSPAALKVGKQQIIPKSLASEIKISKSNNQNVEPHKRLLKVRSMVEGLGGPLGHAGEESEVDNDVDSPGSLRRGLRSTSYRRAVVSGFDFDSPTSSKKKNRMSQPVLKVVMEDKEKFSSLGRIKKKMLKGQGTFDGEENAVLYQNYKEKALDIDSDEESEPKE
modifications: left off: myc (inferred from the legend of Figure 2), end not stated, kept
- cell height [4]: 2.57 ± 0.049 µm
- zigzag index (in words) [5]: increased significantly
- rescue of increased contractility ([1]; myosin II staining, SGEF KD background): able to rescue the increase in contractility
- interaction with Dlg1 [6]: able to bind to Dlg1

B4: SGEF 1–414: N-terminal half of SGEF, ends just before DH-PH domain (protein)
chain: MDGESEVDFSSNSITPLWRRRSIPQPHQVLGRSKPRPQSYQSPNGLLITDFPVEDGGTLLAAQIPAQVPTASDSRTVHRSPLLLGAQRRAVANGGTASPEYRAASPRLRRPKSPKLPKAVPGGSPKSPANGAVTLPAPPPPPVLRPPRTPNAPAPCTPEEDLTGLTASPVPSPTANGLAANNDSPGSGSQSGRKAKDPERGLFPGPQKSSSEQKLPLQRLPSQENELLENPSVVLSTNSPAALKVGKQQIIPKSLASEIKISKSNNQNVEPHKRLLKVRSMVEGLGGPLGHAGEESEVDNDVDSPGSLRRGLRSTSYRRAVVSGFDFDSPTSSKKKNRMSQPVLKVVMEDKEKFSSLGRIKKKMLKGQGTFDGEENAVLYQNYKEKALDIDSDEESEPKEQKSDEKIVIHHKPL
modifications: left off: myc (inferred from the legends of Figures 2 and 3), end not stated, kept
- formation of Scribble/SGEF/Dlg1 ternary complex [7]: minimum SGEF mutant that can mediate the formation of the Scribble/SGEF/Dlg1 complex
- interaction with Dlg1 [6]: interacted efficiently with Dlg1

B5: SGEF 1–227: SGEF deletion mutant, binds to Scribble but not to Dlg1 (protein)
chain: MDGESEVDFSSNSITPLWRRRSIPQPHQVLGRSKPRPQSYQSPNGLLITDFPVEDGGTLLAAQIPAQVPTASDSRTVHRSPLLLGAQRRAVANGGTASPEYRAASPRLRRPKSPKLPKAVPGGSPKSPANGAVTLPAPPPPPVLRPPRTPNAPAPCTPEEDLTGLTASPVPSPTANGLAANNDSPGSGSQSGRKAKDPERGLFPGPQKSSSEQKLPLQRLPSQENEL
modifications: left off: myc (inferred from the legends of Figures 1 and 2), end not stated, kept
- cell height [4]: 2.99 ± 0.065 µm
- interaction with Dlg1 [6]: did not interact with Dlg1
- localization at apical junctional complex [8]: localized efficiently to the AJC
- interaction with Scribble [9]: sufficient to interact with Scribble

B6: SGEF 228–871: SGEF deletion mutant, binds to Dlg1 but not to Scribble (protein)
chain: LENPSVVLSTNSPAALKVGKQQIIPKSLASEIKISKSNNQNVEPHKRLLKVRSMVEGLGGPLGHAGEESEVDNDVDSPGSLRRGLRSTSYRRAVVSGFDFDSPTSSKKKNRMSQPVLKVVMEDKEKFSSLGRIKKKMLKGQGTFDGEENAVLYQNYKEKALDIDSDEESEPKEQKSDEKIVIHHKPLRSTWSQLSAVKRKGLSQTVSQEERKRQEAIFEVISSEHSYLLSLEILIRMFKNSKELSDTMTKTERHHLFSNITDVCEASKKFFIELEARHQNNIFIDDISDIVEKHTASTFDPYVKYCTNEVYQQRTLQKLLATNPSFKEVLSRIESHEDCRNLPMISFLILPMQRVTRLPLLMDTICQKTPKDSPKYEVCKRALKEVSKLVRLCNEGARKMERTEMMYTINSQLEFKIKPFPLVSSSRWLVKRGELTAYVEDTVLFSRRTSKQQVYFFLFNDVLIITKKKSEESYNVNDYSLRDQLLVESCDNEELNSSPGKNSSTMLYSRQSSASHLFTLTVLSNHANEKVEMLLGAETQSERARWITALGHSSGKPPADRTSLTQVEIVRSFTAKQPDELSLQVADVVLIYQRVSDGWYEGERLRDGERGWFPMECAKEITCQATIDKNVERMGRLLGLETNV
modifications: left off: myc (inferred from the legends of Figures 1 and 2), end not stated, kept
- interaction with Dlg1 [6]: able to bind efficiently to Dlg1
- localization at apical junctional complex [8]: predominantly cytosolic, with only a small fraction still targeted to junctions
- interaction with Scribble [9]: unable to bind

B7: SH3 domain by itself: Dlg1 SH3 domain, 536–636 (protein, UniProt Q12959 536-636, looked up, fragment)
chain: GQAVTIVAQYRPEEYSRFEAKIHDLREQMMNSSISSGSGSLRTSQKRSLYVRALFDYDKTKDSGLPSQGLNFKFGDILHVINASDDEWWQARQVTPDGESD
modifications: SH3 domain
- interaction with SGEF [3]: no detectable binding
